Measurements reported in ChEMBL document CHEMBL3826928, “Incorporation of Phosphonate into Benzonaphthyridine Toll-like Receptor 7 Agonists for Adsorption to Aluminum Hydroxide” (J Med Chem, 2016).

Experiments:
[1] = Aqueous solubility of compound in pH 6.5 to 7.2 solution incubated for 24 hrs by saturated shake flask method; assay type: physicochemical; settings: buffer, pH 6.5, 24 h
Serum = assay: Drug level in Balb/c mouse serum at 100 ug, im measured up to 24 hrs post dose using alum bound compound formulation; assay type: ADME, organism-based; settings: in vivo
Outline: (§1)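 Female BALB/c mice (6−8 weeks, 3 per group) given 100 μg intramuscularly, with or without alum, 50 μL in each hind leg. Serum from retro-orbital bleeds at time points; protein precipitation, reverse-phase LC and ESI+ MRM mass spectrometry. Injected muscle drug level measured at 24 h.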

Muscle tissue = assay: Drug level in Balb/c mouse muscle at 100 ug, im measured at 24 hrs post dose; assay type: ADME, organism-based; settings: in vivo; outline: as §1

Row | Drug uptake (Serum) | Drug uptake (Muscle tissue) | Structure (SMILES) | solubility [1]
1 |  |  | Cc1ccc2c(c1)nc(N)c1ncc(CCc3ccc(OCCCP(=O)(O)O)cc3C)cc12 | Insoluble
2 | Not Active | Not Active | Cc1ccc2c(c1)nc(N)c1ncc(CCc3ccc(OCCOCCOCCC(F)(F)P(=O)(O)O)cc3C)cc12 | 
